Test results reported in PMC9173812 (Proceedings of the National Academy of Sciences of the …, 2022).

Legend:
5-HT7R [1] = target: T1, 5-HT7R (Homo sapiens, UniProt P34969); type: cell-based; conditions: 10 µM ligand, 2 to 60 min, Western blot
Outline: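 HEK-293 cells stably expressing h5-HT7R were exposed to 10 µM ligand for 2 to 60 min, or to rising concentrations for 7 min. Lysates were run on 10% SDS-PAGE, transferred to PVDF and blocked in 5% milk in TBS-T (pH 7.4), then probed for phospho-ERK1/2. Bands were quantified by densitometry; three independent experiments, mean ± SEM.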

5-HT7R [2] = target: T1, 5-HT7R; type: cell-based
Outline: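 HEK-293 cells stably expressing h5-HT7R, grown in DMEM with 10% dialyzed FCS and penicillin/streptomycin. Cells were preincubated with a 5-HT7R antagonist (10 µM, 10 min) or the PKA inhibitor H89 before 10 µM ligand. Lysates were read by AlphaScreen SureFire p-ERK1/2 and p-c-SRC kits, or by Western blot with densitometry. Three independent experiments; mean ± SEM.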

thermal nociception = experiment: Tail immersion test; type: in vivo; conditions: 5 mg/kg s.c.
Outline: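 Male mice (8–14 wk; C57BL/6 or 5-HT7R−/− on C57BL/6 background) received test compound 5 mg/kg by tail s.c. injection. Vehicle was 20% DMSO and 5% Tween 80 in PBS. Some groups were also given 5-HT7R antagonist 5 mg/kg i.p. Tail immersion latency in 50 ± 2 °C water was measured 10 min (T0) and 40 min (T30) post-injection.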

5-HT7R [3] = target: T1, 5-HT7R; experiment: cAMP accumulation; type: cell-based; conditions: ligand alone
[4] = Pharmacokinetic study in plasma and brain; type: in vivo; conditions: 5 mg/kg s.c., C57BL/6 mice
[5] = tested on: formalin-induced hindpaw licking; experiment: Formalin test; type: in vivo; conditions: rats, Serodolin 10 mg/kg s.c., morphine 4 mg/kg s.c.
[6] = pretreatment, Serodolin 10 µM 7 min, AlphaScreen

T1 sequence (P34969 1-432): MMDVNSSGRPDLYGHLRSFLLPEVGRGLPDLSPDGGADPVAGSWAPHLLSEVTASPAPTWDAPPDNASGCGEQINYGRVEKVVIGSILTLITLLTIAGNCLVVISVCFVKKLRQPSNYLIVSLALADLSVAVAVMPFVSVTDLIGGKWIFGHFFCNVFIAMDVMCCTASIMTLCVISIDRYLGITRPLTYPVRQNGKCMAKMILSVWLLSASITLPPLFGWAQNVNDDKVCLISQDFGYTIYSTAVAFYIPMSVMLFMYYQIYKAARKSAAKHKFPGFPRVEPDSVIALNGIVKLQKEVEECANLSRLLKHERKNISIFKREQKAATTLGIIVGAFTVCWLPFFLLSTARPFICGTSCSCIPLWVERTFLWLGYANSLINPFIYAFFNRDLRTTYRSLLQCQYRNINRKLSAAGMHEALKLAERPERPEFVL

O=C1Nc2cccc3c2C1(CCCCN1CC=C(c2ccccc2)CC1)CCC3 (stereo not shown) [DR4004]
induction of ERK phosphorylation (5-HT7R [1]): none of them were able to induce ERK activation

Cc1nn(C)c(C)c1-c1cccc(CCN(C)C)c1 [E55888]
phosphorylation of c-SRC kinase at Tyr416 (5-HT7R [2]; 10 µM, 7 min, Western blot): could not be observed after 5-CT or E55888 stimulation | antinociceptive effect in 5-HT7R KO mice (thermal nociception): did not exert any antinociceptive effect | induction of ERK phosphorylation (5-HT7R [1]): induce ERK phosphorylation | effect on cAMP when tested alone (5-HT7R [3]): induced a concentration-dependent accumulation of cAMP | time after which compound is eliminated / undetectable in plasma and brain [4]: 120 min | maximum of detection in brain ([4]; brain): 1.4 ± 0.2 µg/mL | maximum of detection in plasma ([4]; plasma): 6.1 ± 0.5 µg/mL

CC(C)(C)n1nc(-c2ccc(Cl)cc2)c2c(N)ncnc21 [PP2]
block of Serodolin-induced ERK phosphorylation (5-HT7R [2]; [6]): 99% | block of Serodolin-induced c-SRC phosphorylation (5-HT7R [2]; [6]): 100%

Nc1ncnc2c1cnn2-c1ccccc1 [PP3]
effect on Serodolin-induced ERK and c-SRC phosphorylation (5-HT7R [2]; pretreatment, AlphaScreen): inactive

CN1CC[C@]23c4c5ccc(O)c4O[C@H]2[C@@H](O)C=C[C@H]3[C@H]1C5 [morphine]
inhibitory effect on licking, early phase (vs vehicle-treated group) ([5]; 0 to 5 min, not significant): −57% | inhibition of licking, late phase (vs vehicle-treated group) ([5]; 17 to 27 min): −64%
